Assay results taken from ChEMBL document CHEMBL1649415, “Synthesis, physicochemical characterization, and biological activities of new carnosine derivatives stable in human serum as potential neuroprotective agents” (J Med Chem, 2011).
The source made the active and inactive calls. The rule behind the calls is not given here.

How the values were obtained:
[1] = Antioxidant activity assessed as 4-hydroxy-trans-2,3-nonenal scavenging activity at 1 mM after 1 hr by HPLC relative to control; assay type: functional
How it was run: (§1)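 HNE (50 µM final) incubated with compound (1 mM final) in 1 mM phosphate buffer pH 7.4 at 37 °C for up to 24 h. Samples were injected directly onto reverse-phase C18 HPLC to measure remaining HNE. Scavenging % = 100 − (HNE left with scavenger / HNE left in control × 100); mean ± SEM.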

[2] = Antioxidant activity assessed as 4-hydroxy-trans-2,3-nonenal scavenging activity at 1 mM after 24 hrs by HPLC relative to control; assay type: functional; how it was run: as §1
[3] = Lipophilicity, log D of the compound by shake-flask technique; assay type: physicochemical; details: octanol/water
How it was run: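 Shake-flask at pH 7.4, in phosphate buffer with ionic strength 0.15 M KCl and mutually presaturated n-octanol (4 h). Compound about 0.1 mM in the aqueous phase, shaken about 20 min, then centrifuged. Aqueous concentration measured by UV at 230 nm; at least seven log D determinations per compound.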

[4] = Antioxidant activity assessed as 4-hydroxy-trans-2,3-nonenal scavenging activity at 1 mM after 6 hrs by HPLC relative to control; assay type: functional; how it was run: as §1
[5] = system: Serum; experiment: Stability of the compound in human serum after 3 hrs; assay type: ADME, cell-free
How it was run: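 Compound added from a 10 mM aqueous stock to human serum preheated to 37 °C, giving 0.5 mM final, and incubated at 37 ± 0.5 °C. At intervals, aliquots were deproteinized with an equal volume of acetonitrile/0.1% TFA, centrifuged and filtered. Analysis by RP-HPLC on C18 with methanol/20 mM sodium acetate pH 4.5-5 mM SDS (80/20 to 60/40).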

[6] = Antioxidant activity against CuSO4-induced LDL oxidation assessed as delta-lag time at 100 uM by antioxidation assay; assay type: functional
How it was run: (§2)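 Human plasma LDL (EDTA-treated donor plasma, density 1.019-1.063 g/mL fraction by ultracentrifugation, desalted) diluted in 10 mM phosphate buffer pH 7.4 to 50 µg protein/mL. Compound added at 100 µM final, oxidation started with CuSO4 2.5 µM final at 37 °C. Conjugated dienes followed at 234 nm over 6 h. Lag-time change versus control and propagation rate (ε234 = 29500 M-1 cm-1) derived; mean ± SEM.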

[7] = Antioxidant activity against CuSO4-induced LDL oxidation measured per mg og LDL product assessed as propagation rate of the oxidation at 100 uM by antioxidation assay; assay type: functional; how it was run: as §2
[8] = Toxicity in mouse primary hippocampal neuron assessed as adverse effect at 100 uM after 24 hrs; assay type: tissue-based, Hippocampus
[9] = system: Neuron; experiment: Cytoprotective effect in mouse primary hippocampal neuron assessed as reduction in 4-hydroxy-trans-2,3-nonenal-induced neuronal disruption at 100 uM after 24 hrs; assay type: functional, tissue-based; details: Hippocampus
How it was run: (§3)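 They were grown 6 days in B-27 neurobasal medium at 37 °C, 5% CO2. Compound (100 µM in medium) was given alone or as pretreatment before HNE 10 µM, for 24 h. Death was scored by trypan blue exclusion against pre-incubation counts; mean ± SEM, n = 4-7, paired t test.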

[10] = system: Neuron; experiment: Cytoprotective effect in mouse primary hippocampal neuron assessed as reduction in 4-hydroxy-trans-2,3-nonenal-induced damage at 100 uM after 24 hrs; assay type: functional, Hippocampus; set-up: scale not given: the % may be the effect or the level left; how it was run: as §3
[11] = Drug level in Wistar rat brain measured per gram of tissue at 20 mg/kg, iv after 1.5 hrs; assay type: ADME, organism-based; set-up: dose 20 mg/kg, route intravenous; details: read-out: Drug uptake
How it was run: (§4)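 Male Wistar rats, 200-250 g, given 20 mg/kg i.v. in 0.9% saline; 3 rats per time point, killed at 1.5 or 3 h. Heparinized blood and brain homogenized in equal volume of cold water were deproteinized with acetonitrile/0.1% TFA, centrifuged and filtered. RP-HPLC on C18 with methanol/20 mM sodium acetate pH 4.5-5 mM SDS (70/30), detection 210 and 223 nm; spiked untreated-rat samples used as standards.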

[12] = Drug level in Wistar rat blood at 20 mg/kg, iv after 1.5 hrs; assay type: ADME, organism-based; set-up: dose 20 mg/kg, route intravenous; details: whole blood, read-out: Drug uptake; how it was run: as §4
[13] = Drug level in Wistar rat brain measured per gram of tissue at 20 mg/kg, iv after 3 hrs; assay type: ADME, organism-based; set-up: dose 20 mg/kg, route intravenous; details: read-out: Drug uptake; how it was run: as §4

Compound	Activity [1]	Activity [2]	logD [3]	Activity [4]	Stability [5]	TIME [6]	Activity [7]	Activity [8]	Activity [9]	Activity [10]	concentration at 1.5 h [11]	concentration at 1.5 h [12]	concentration at 3 h [13]
CCCCCCNC(=O)[C@H](Cc1c[nH]cn1)NC(=O)CCN.O=C(O)C(F)(F)F	12%	75.9%	-0.88	35.4%	Stable	1.32 h	6.7 nmol/min	–	–	–	–	–	–
CCCCCCCCCCCCNC(=O)[C@H](Cc1c[nH]cn1)NC(=O)CCN.O=C(O)C(F)(F)F	–	–	0.93	–	Stable	-0.05 h	14.5 nmol/min	–	–	–	–	–	–
CCCCNC(=O)[C@H](Cc1c[nH]cn1)NC(=O)CCN.O=C(O)C(F)(F)F	12.5%	75.2%	-2.01	36.2%	Stable	1.37 h	5.7 nmol/min	–	–	–	–	–	–
CCNC(=O)[C@H](Cc1c[nH]cn1)NC(=O)CCN.O=C(O)C(F)(F)F	8.4%	70.9%	–	32.9%	Stable	1.13 h	7 nmol/min	–	–	–	–	–	–
NCCC(=O)N[C@@H](Cc1c[nH]cn1)C(=O)NCC1CCCCC1.O=C(O)C(F)(F)F	12.8%	62.5%	-0.94	28.2%	Stable	1.42 h	5.6 nmol/min	–	–	–	–	–	–
CCCCCCCCNC(=O)[C@H](Cc1c[nH]cn1)NC(=O)CCN.O=C(O)C(F)(F)F	12.8%	86.7%	-0.23	49.7%	Stable	0.717 h	11.8 nmol/min	–	–	–	–	–	–
NCCC(=O)N[C@@H](Cc1cnc[nH]1)C(=O)O [CARNOSINE]	–	–	–	–	Stable	–	–	Non-toxic	–	–	–	–	–
CCCCCCCCCCNC(=O)[C@H](Cc1c[nH]cn1)NC(=O)CCN.O=C(O)C(F)(F)F	–	–	0.85	–	Stable	0.15 h	21 nmol/min	–	–	–	–	–	–
CCOC[C@H](Cc1c[nH]cn1)NC(=O)CCN.O=C(O)C(F)(F)F	17.9%	86.2%	-2.17	60.7%	Stable	-0.0667 h	12.2 nmol/min	–	–	–	–	–	–
CCCCOc1ccc(CNC(=O)[C@H](Cc2c[nH]cn2)NC(=O)CCN)cc1.O=C(O)C(F)(F)F	8.8%	80.7%	-0.13	32.6%	Stable	0.817 h	10 nmol/min	–	–	–	–	–	–
NCCC(=O)N[C@@H](Cc1c[nH]cn1)C(=O)NCc1ccccc1.O=C(O)C(F)(F)F	7.2%	72.8%	-1.76	29.3%	Stable	1.42 h	5.2 nmol/min	–	–	–	–	–	–
CNC(=O)[C@H](Cc1c[nH]cn1)NC(=O)CCN.O=C(O)C(F)(F)F	8%	75.4%	–	35.2%	Stable	1.25 h	6.8 nmol/min	–	–	–	–	–	–
CCCNC(=O)[C@H](Cc1c[nH]cn1)NC(=O)CCN.O=C(O)C(F)(F)F	12.5%	81%	-2.72	42.7%	Stable	1.13 h	7.7 nmol/min	Non-toxic	Active	40%	600 ng/g	0.26 µg/mL	1100 ng/g
NCCC(=O)N[C@@H](Cc1c[nH]cn1)C(N)=O.O=C(O)C(F)(F)F	10.2%	77.7%	–	31.6%	Stable	1.07 h	7.7 nmol/min	–	–	–	–	–	–
NCCC(=O)N[C@@H](Cc1c[nH]cn1)C(=O)O [CARNOSINE]	20.4%	88.8%	–	59.6%	–	1.12 h	5.8 nmol/min	–	–	6%	–	–	–
